This note sets out measurements from ChEMBL document CHEMBL1221267, “Synthesis, in vitro and in vivo evaluation of 3-arylisoquinolinamines as potent antitumor agents” (Bioorg Med Chem Lett, 2010).

A value given as a limit tells only on which side of the number the result lay.

Experiment [1] deals with HCT-116. Description: Antitumor activity against human HCT116 by sulforhodamine B assay. In kind it is functional, cell-based. The essentials: (§1)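 Human tumour lines from ATCC; growth inhibition by sulforhodamine B staining, absorbance read at 530 nm; IC50 taken as the drug concentration inhibiting cell growth by 50%, calculated by curve fitting.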
(In general: Sulforhodamine B stains cellular protein and so reports cell mass.)

The next experiment has as its system PANC-1. Description: Antitumor activity against human PANC1 by sulforhodamine B assay. In kind it is functional, cell-based. The method, boiled down:
as §1

The subject of another experiment is CAKI-1. In words: Antitumor activity against human Caki1 by sulforhodamine B assay. In kind it is functional, cell-based. The method, boiled down: as §1
In the next experiment the test system is SK-MEL-28. Description: Antitumor activity against human SK-MEL-28 by sulforhodamine B assay. In kind it is functional, cell-based. The method, boiled down:
as §1

For the next experiment, the system named is MDA-MB-231. In words: Antitumor activity against human MDA-MB-231 by sulforhodamine B assay. In kind it is functional, cell-based. The method, boiled down:
as §1

The next experiment relates to PC-3. In words: Antitumor activity against human PC3 by sulforhodamine B assay. In kind it is functional, cell-based. The essentials: as §1
A further experiment concerns OVCAR-3. In words: Antitumor activity against human OVCAR-3 by sulforhodamine B assay. In kind it is functional, cell-based. The method, boiled down:
as §1

A further experiment has as its system SNB-19. Description: Antitumor activity against human SNB19 by sulforhodamine B assay. In kind it is functional, cell-based. The essentials: as §1
Experiment [2] deals with HCT-15. Description: Antitumor activity against human paclitaxel-resistant HCT15 by sulforhodamine B assay. In kind it is functional, cell-based. The essentials: as §1
For experiment [3], the system named is HCT-116. Description: Resistant index, ratio of IC50 for paclitacel-resistant human HCT15 cells to IC50 for human HCT116 cells. In kind it is functional. The essentials:
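Index computed as IC50 in HCT-15 divided by IC50 in HCT 116, both from sulforhodamine B growth inhibition with absorbance at 530 nm.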

Experiment [4] relates to HCT-15. Description: Antitumor activity against paclitaxel-resistant human HCT15 cells xenografted in BALB/c mouse assessed as tumor growth inhibition at 10 mg/kg, ip qd thrice a week from day 10 to day 29. In kind it is functional. Particulars: HCT-15, ip, route intraperitoneal. The method, boiled down: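 Female athymic BALB/c nu/nu mice, six weeks old, received 1 × 10^6 paclitaxel-resistant HCT-15 cells in 0.2 ml RPMI subcutaneously in the right flank. Once tumors were in range, mice were assigned to groups. Dosing was 10 mg/kg/day ip in 5% Cremophor plus 5% ethanol in PBS, three times weekly, days 10–29. Tumor diameters were measured by caliper every 3–5 days. Body weight was monitored.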
(In general: In xenograft studies the graft and the host belong to different species.)

In the case of `COc1cc(OC)cc(-c2cc3ccc(N(C)C)cc3c(N)n2)c1`, the IC50 – broadly, the midpoint of a concentration-inhibition curve – stood at 29 nM with HCT-116 [1]; 26 nM in the experiment with PANC-1; 38 nM in the experiment on CAKI-1; 45 nM in the experiment with SK-MEL-28; 27 nM in the experiment on MDA-MB-231; 48 nM in the experiment on PC-3. The results for the half-maximal inhibitory concentration (IC50) with OVCAR-3 and with SNB-19 were 25 nM and 57 nM, respectively.
For the molecule `Cc1ccc2cc(-c3ccccc3F)nc(N)c2c1`, the IC50 in the experiment on HCT-116 [1] worked out at 1220 nM; with PANC-1, 2140 nM; with CAKI-1, 590 nM; with SK-MEL-28, 1620 nM; in the experiment with MDA-MB-231 it was 720 nM; in the experiment with PC-3 it was 2760 nM. For the same molecule, the IC50 in the experiment on OVCAR-3 was determined as 910 nM; in the experiment with SNB-19, 2200 nM.
Take `Cc1ccc2cc(-c3c(C)cccc3C)nc(N)c2c1`: the IC50 in the experiment with HCT-116 [1] came to 74 nM; with PANC-1, 79 nM; with CAKI-1, 48 nM; in the experiment on SK-MEL-28, 120 nM; in the experiment with MDA-MB-231 it was 51 nM; in the experiment on PC-3, 120 nM. The figures for the IC50 in the experiment on OVCAR-3 and with SNB-19 were 75 nM and 120 nM, respectively.
For the molecule `Cc1ccc2cc(-c3ccc4c(c3)OCO4)nc(N)c2c1`, the IC50 in the experiment with HCT-116 [1] is 180 nM; in the experiment on PANC-1, 370 nM; in the experiment on CAKI-1 it was 130 nM; in the experiment with SK-MEL-28, 420 nM; in the experiment on MDA-MB-231, 150 nM; with PC-3, 250 nM. Moreover, the IC50 with OVCAR-3 was determined as 230 nM; in the experiment with SNB-19, 380 nM.
With `Cc1cccc(-c2cc3ccc(C)cc3c(N)n2)c1`, the IC50 in the experiment with HCT-116 [1] is 280 nM; with PANC-1 it was 690 nM; with CAKI-1 it was 440 nM; with SK-MEL-28 it was 500 nM; in the experiment with MDA-MB-231 it was 210 nM; with PC-3, 710 nM. In addition, the 50% inhibitory concentration (IC50) came to 290 nM in the experiment with OVCAR-3 and 530 nM with SNB-19.
On to `COc1ccc(C)c(-c2cc3ccc(C)cc3c(N)n2)c1`, for which the IC50 was 42 nM in the experiment with HCT-116 [1]; 58 nM in the experiment on PANC-1; 47 nM in the experiment on CAKI-1; 51 nM with SK-MEL-28; 30 nM in the experiment on MDA-MB-231; 70 nM in the experiment on PC-3. For the same molecule, the IC50 is 42 nM with OVCAR-3 and 52 nM in the experiment on SNB-19.
Regarding `COc1cc2cc(-c3c(C)cccc3C)nc(N)c2cc1OC`, the IC50 in the experiment with HCT-116 [1] amounted to 790 nM; with PANC-1, 540 nM; with CAKI-1 it was 530 nM; in the experiment on SK-MEL-28, 630 nM; in the experiment with MDA-MB-231 it was 250 nM; in the experiment on PC-3, 680 nM. Also, the values for the half-maximal inhibitory concentration (IC50) in the experiment with OVCAR-3 and with SNB-19 were 160 nM and 420 nM, respectively.
Turning to `COc1cc2cc(-c3cccc(C)c3)nc(N)c2cc1OC`, the IC50 in the experiment with HCT-116 [1] amounted to 2320 nM; with PANC-1 it was 2270 nM; with CAKI-1 it was 1780 nM; in the experiment on SK-MEL-28 it was 1120 nM; in the experiment with MDA-MB-231, 790 nM; in the experiment on PC-3 it was 2500 nM. Further, the values for the IC50 in the experiment with OVCAR-3 and in the experiment on SNB-19 were 580 nM and 1560 nM, respectively.
As for `Cc1cccc(-c2cc3ccc(N(C)C)cc3c(N)n2)c1.Cl`, the IC50 with HCT-116 [1] was determined as 23 nM; in the experiment with PANC-1, 18 nM; in the experiment with CAKI-1, 23 nM; in the experiment on SK-MEL-28 it was 32 nM; with MDA-MB-231, 21 nM; in the experiment on PC-3, 24 nM. For the same molecule, the half-maximal inhibitory concentration (IC50) was found to be 16 nM with OVCAR-3, 21 nM with HCT-15 [2] and 28 nM in the experiment with SNB-19. The “Ratio IC50” value in the experiment on HCT-116 [3] is given as 0.91.
With `COc1ccc(-c2cc3ccc(N(C)C)cc3c(N)n2)cc1OC`, the IC50 with HCT-116 [1] was 180 nM; in the experiment on PANC-1 it was 190 nM; in the experiment on CAKI-1, 170 nM; in the experiment on SK-MEL-28, 330 nM; with MDA-MB-231, 150 nM; with PC-3, 230 nM. Besides, the concentration for half-maximal inhibition (IC50) with OVCAR-3 stood at 140 nM; with SNB-19 it was 250 nM.
In the case of `COc1cccc(-c2cc3cc(N(C)C)ccc3c(N)n2)c1`, the 50% inhibitory concentration (IC50) was determined as 64 nM in the experiment on HCT-116 [1]; 110 nM in the experiment with PANC-1; 68 nM in the experiment with CAKI-1; 110 nM in the experiment on SK-MEL-28; 59 nM with MDA-MB-231; 190 nM in the experiment with PC-3. Moreover, the IC50 in the experiment on OVCAR-3 turned out to be 71 nM; with SNB-19, 94 nM.
In the case of `COc1ccccc1-c1cc2cc(C)ccc2c(N)n1`, the IC50 in the experiment with HCT-116 [1] is 670 nM; with PANC-1, 930 nM; in the experiment with CAKI-1, 350 nM; in the experiment with SK-MEL-28, 800 nM; with MDA-MB-231, 440 nM; in the experiment with PC-3 it was more than 3000 nM. The values for the IC50 with OVCAR-3 and in the experiment on SNB-19 were 490 nM and 1130 nM, respectively.
As for `COc1cccc(-c2cc3cc(C)ccc3c(N)n2)c1`, the IC50 in the experiment on HCT-116 [1] amounted to 190 nM; in the experiment on PANC-1 it was 310 nM; in the experiment on CAKI-1 it was 130 nM; in the experiment on SK-MEL-28, 340 nM; in the experiment on MDA-MB-231 it was 140 nM; in the experiment with PC-3, 250 nM. Moreover, the half-inhibitory concentration (IC50) stood at 180 nM in the experiment with OVCAR-3 and 290 nM in the experiment with SNB-19.
In the case of `COc1ccc(-c2cc3cc(C)ccc3c(N)n2)cc1`, the IC50 in the experiment with HCT-116 [1] was 1360 nM; in the experiment on PANC-1, 2270 nM; with CAKI-1, 750 nM; with SK-MEL-28, 1800 nM; in the experiment on MDA-MB-231, 930 nM; in the experiment on PC-3 it was 2980 nM. For the same molecule, the IC50 in the experiment on OVCAR-3 came to 790 nM; with SNB-19 it was 2230 nM.
As to `COc1cc(OC)cc(-c2cc3cc(C)ccc3c(N)n2)c1`, the IC50 turned out to be 240 nM in the experiment with HCT-116 [1]; 380 nM in the experiment on PANC-1; 160 nM with CAKI-1; 410 nM in the experiment with SK-MEL-28; 180 nM with MDA-MB-231; 430 nM with PC-3. The IC50 in the experiment with OVCAR-3 turned out to be 180 nM; in the experiment on SNB-19 it was 470 nM.
Take `Cc1ccc2c(N)nc(-c3ccccc3F)cc2c1`: the IC50 with HCT-116 [1] was 700 nM; with PANC-1, 1590 nM; in the experiment on CAKI-1, 460 nM; in the experiment on SK-MEL-28, 1070 nM; with MDA-MB-231, 550 nM; in the experiment on PC-3 it was 1840 nM. Further, the IC50 in the experiment with OVCAR-3 came out at 570 nM; with SNB-19, 1510 nM.
Take `COc1ccccc1-c1cc2ccc(C)cc2c(N)n1`: the IC50 with HCT-116 [1] was 470 nM; in the experiment with PANC-1, 680 nM; in the experiment on CAKI-1, 220 nM; with SK-MEL-28 it was 670 nM; in the experiment with MDA-MB-231 it was 320 nM; in the experiment with PC-3 it was 1010 nM. Moreover, the IC50 worked out at 510 nM in the experiment on OVCAR-3 and 780 nM with SNB-19.
As for `Cc1ccc2c(N)nc(-c3ccccc3C)cc2c1`, the IC50 in the experiment on HCT-116 [1] was 190 nM; in the experiment on PANC-1, 240 nM; in the experiment on CAKI-1, 120 nM; with SK-MEL-28 it was 350 nM; in the experiment with MDA-MB-231 it was 150 nM; in the experiment with PC-3, 240 nM. The IC50 in the experiment on OVCAR-3 amounted to 150 nM; in the experiment with SNB-19 it was 260 nM.
As to `CC(=O)O[C@H]1C(=O)[C@@]2(C)[C@H]([C@H](OC(=O)c3ccccc3)[C@]3(O)C[C@H](OC(=O)[C@H](O)[C@@H](NC(=O)c4ccccc4)c4ccccc4)C(C)=C1C3(C)C)[C@]1(OC(C)=O)CO[C@@H]1C[C@@H]2O` [PACLITAXEL], the inhibition in vivo (usually the share of the control response that was lost under treatment) at 10 mg/kg with HCT-15 [4] stood at 48.8%. For the same molecule, the “Ratio IC50” value in the experiment on HCT-116 [3] stood at 70.
